# Columns and labels:
# B-RAF(V600E) = B-RAF(V600E) (Homo sapiens, UniProt P15056, V600E); assay: B-RAF; format: biochemical; details: for IC50: B-RAF (V600E) IC50, n = 3; for selectivity for B-RAFV600E kinase over B-RAF wild-type kinase: ratio of kinase IC50 values
# B-RAF (wild-type) = B-RAF (wild-type) (Homo sapiens, UniProt P15056); assay: B-RAF; format: biochemical
# WM266.4 melanoma cells = assay: MTT cytotoxicity assay, B-RAFV600E-mutated melanoma cells; format: cell-based; details: for potency against WM266.4 melanoma cells relative to dabrafenib: WM266.4 cells
# Summary of the method: (§1)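 WM266.4 (B-RAFV600E) and Sk-mel-23 (B-RAF wild type) melanoma cells were grown in DMEM with FBS, penicillin and streptomycin at 37 °C under CO₂. […] MTT reagent was added and cells re-incubated; absorbance was read at 590 nm. IC50 was taken from concentration–inhibition curves (n = 3).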
# Sk-mel-23 melanoma cells = assay: MTT cytotoxicity assay, B-RAF wild type melanoma cells; format: cell-based; details: Homo sapiens, SK-MEL-23, 48 h, read-out: Sk-mel-23 IC50
# Summary of the method: as §1
# [1] = test system: phosphorylation of downstream ERK1/2 (pT202/Y204) in WM266.4 cells; assay: Cell-based B-RAFV600E kinase assay; details: for pERK 1/2: WM266.4 cell line, mean ± standard error of two experiments
# Summary of the method: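 Phospho-ERK1/2 (pT202/Y204) and total ERK1/2 were measured by a single-step sandwich ELISA (affinity-tagged capture antibody, reporter-conjugated detector antibody). pERK was reported in ng/mL as duplicate determinations. % inhibition was calculated against untreated control cells, as mean ± S.E. of two experiments.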
# Sequence of B-RAF (wild-type) (P15056 whole entry): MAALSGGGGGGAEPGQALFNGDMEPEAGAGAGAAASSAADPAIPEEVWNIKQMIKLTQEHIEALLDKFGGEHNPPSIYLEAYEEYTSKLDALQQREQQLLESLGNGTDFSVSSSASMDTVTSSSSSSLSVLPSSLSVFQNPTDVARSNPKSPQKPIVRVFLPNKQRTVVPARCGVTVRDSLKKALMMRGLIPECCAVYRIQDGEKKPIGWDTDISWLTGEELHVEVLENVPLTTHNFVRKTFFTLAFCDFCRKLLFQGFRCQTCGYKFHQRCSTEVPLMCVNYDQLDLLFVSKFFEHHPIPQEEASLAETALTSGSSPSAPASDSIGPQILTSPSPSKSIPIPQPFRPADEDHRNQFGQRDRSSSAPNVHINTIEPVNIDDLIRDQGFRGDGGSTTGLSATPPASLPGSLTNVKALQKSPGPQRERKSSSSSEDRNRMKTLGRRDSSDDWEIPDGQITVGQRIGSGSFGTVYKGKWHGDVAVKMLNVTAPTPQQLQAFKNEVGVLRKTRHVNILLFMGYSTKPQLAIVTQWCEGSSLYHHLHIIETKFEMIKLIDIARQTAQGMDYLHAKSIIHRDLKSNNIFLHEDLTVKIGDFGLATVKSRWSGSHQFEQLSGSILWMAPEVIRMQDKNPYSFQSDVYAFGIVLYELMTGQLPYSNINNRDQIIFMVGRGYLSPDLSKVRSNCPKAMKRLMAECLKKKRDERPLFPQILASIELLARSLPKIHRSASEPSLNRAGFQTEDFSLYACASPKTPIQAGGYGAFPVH
# Sequence of B-RAF(V600E) (P15056 whole entry V600E): as the sequence (P15056 whole entry) above, with V600E counted along it
Structure (SMILES),IC50 (B-RAF(V600E)),selectivity for B-RAFV600E kinase over B-RAF wild-type kinase (B-RAF(V600E)),IC50 (B-RAF (wild-type)),potency against WM266.4 melanoma cells relative to dabrafenib (WM266.4 melanoma cells),IC50 (Sk-mel-23 melanoma cells),also measured
"Cc1ccc(C(CS(=O)(=O)c2ccccc2)=NNc2nc(-c3ccc(OCCCCOc4ccc(-c5csc(NN=C(CS(=O)(=O)c6ccccc6)c6ccc(C)cc6)n5)cc4)cc3)cs2)cc1 [Compound 15, 1,1′-[1,4-Butanediylbis(oxy)]bis[4-(2-{[2-(benzenesulfonyl)-1-(p-tolyl)ethylidene]-hydrazino}thiazol-4-yl)benzene]]",51.9 ± 2.7 nM,5 fold,251 ± 13.5 nM,–,17600 ± 890 nM,cytotoxic potency toward WM266.4 rather than Sk-mel-23 melanoma cells (WM266.4 melanoma cells; WM266.4 (B-RAFV600E-mutated) versus Sk-mel-23 (B-RAF wild type)): equal potency
"Cc1ccc(C(CS(=O)(=O)c2ccccc2)=NNC(N)=S)cc1 [Compound 3, 2-Benzenesulfonyl-1-p-tolyl-ethanone thiosemicarbazone]",115 ± 6 nM,–,–,–,–,–
"NC(=S)NN=C(CS(=O)(=O)c1ccccc1)c1ccc(F)cc1 [Compound 17, 2-Benzenesulfonyl-1-(4-fluorophenyl)-ethanone thiosemicarbazone]",68.2 ± 3.5 nM,–,153 ± 8.2 nM,11 fold,12400 ± 630 nM,activity toward B-rafV600E as share of the activity of dabrafenib (B-RAF(V600E); relative to dabrafenib): 70%
"COc1ccc(-c2csc(NN=C(CS(=O)(=O)c3ccccc3)c3ccc(F)cc3)n2)cc1 [Compound 19, N-[2-Benzenesulfonyl-1-(4-fluorophenyl)-ethylidene]-N′-[4-(4-methoxyphenyl)thiazol-2-yl]-hydrazine]",116 ± 8 nM,–,–,–,–,–
"CC(C)(C)c1nc(-c2cccc(NS(=O)(=O)c3c(F)cccc3F)c2F)c(-c2ccnc(N)n2)s1 [Dabrafenib, dabrafenib]",–,–,–,–,9030 ± 460 nM,"pERK 1/2 [1]: 0.769 ± 0.018 ng mL^−1; % inhibition of pERK 1/2 ([1]; WM266.4 cells, compared with the control cancer cells): 71.9%"

# Further lines, with some results ahead:
IC50 (B-RAF(V600E)),selectivity for B-RAFV600E kinase over B-RAF wild-type kinase (B-RAF(V600E)),IC50 (B-RAF (wild-type)),Structure (SMILES),potency against WM266.4 melanoma cells relative to dabrafenib (WM266.4 melanoma cells),IC50 (Sk-mel-23 melanoma cells),also measured
23.1 ± 1.2 nM,approximately four,97.9 ± 5.2 nM,"Cc1ccc(C(CS(=O)(=O)c2ccccc2)=NN=C2N=C(c3ccc(Br)cc3)CS2)cc1 [Compound 13a, N-(2-Benzenesulfonyl-1-p-tolyl-ethylidene)-N′-[4-(4-bromo-phenyl)-5H-thiazol-2-ylidene]-hydrazine]",three to five,50200 ± 2560 nM,–
36.3 ± 1.9 nM,approximately four,124 ± 6.6 nM,"Cc1ccc(C(CS(=O)(=O)c2ccccc2)=NNc2nc(C)c(N=Nc3cccc(C)c3)s2)cc1 [Compound 7b, N-(2-Benzenesulfonyl-1-p-tolyl-ethylidene)-N′-(4-methyl-5-m-tolylazo-thiazol-2-yl)-hydrazine]",three to five,7870 ± 400 nM,pERK 1/2 [1]: 1.339 ± 0.035 ng mL^−1
199 ± 10 nM,–,–,"Cc1ccc(C(CS(=O)(=O)c2ccccc2)=NNc2nc(C)c(N=Nc3ccccc3)s2)cc1 [Compound 7a, N-(2-Benzenesulfonyl-1-p-tolyl-ethylidene)-N′-(4-methyl-5-phenylazo-thiazol-2-yl)-hydrazine]",–,–,–
84.9 ± 4.4 nM,approximately four,361 ± 19.4 nM,"Cc1ccc(C(CS(=O)(=O)c2ccccc2)=NNC2=NC(=O)C(=NNc3ccccc3)S2)cc1 [Compound 11a, 2-[N′-(2-Benzenesulfonyl-1-p-tolyl-ethylidene)-hydrazino]-5-(phenyl-hydrazono)-thiazol-4-one]",three to five,430 ± 20 nM,–
95.4 ± 5 nM,–,229 ± 12.3 nM,"Cc1ccc(C(CS(=O)(=O)c2ccccc2)=NNC2=NC(=O)C(=NNc3ccc([N+](=O)[O-])cc3)S2)cc1 [Compound 11c, 2-[N′-(2-Benzenesulfonyl-1-p-tolyl-ethylidene)-hydrazino]-5-[(4-nitro-phenyl)-hydrazono]-thiazol-4-one]",11 fold,22300 ± 1140 nM,–
108 ± 5.6 nM,–,–,"Cc1ccc(N=Nc2sc(NN=C(CS(=O)(=O)c3ccccc3)c3ccc(C)cc3)nc2C)cc1 [Compound 7c, N-(2-Benzenesulfonyl-1-p-tolyl-ethylidene)-N′-(4-methyl-5-p-tolylazo-thiazol-2-yl)-hydrazine]",–,–,–
185 ± 9.6 nM,–,–,"Cc1ccc(C(CS(=O)(=O)c2ccccc2)=NNC2=NC(=O)C(=NNc3ccc(Cl)cc3)S2)cc1 [Compound 11b, 2-[N′-(2-Benzenesulfonyl-1-p-tolyl-ethylidene)-hydrazino]-5-[(4-chloro-phenyl)-hydrazono]-thiazol-4-one]",–,–,–
206 ± 11 nM,–,–,"Cc1ccc(C(CS(=O)(=O)c2ccccc2)=NN=C2N=C(c3ccc(C)cc3)CS2)cc1 [Compound 13b, N-(2-Benzenesulfonyl-1-p-tolyl-ethylidene)-N′-(4-p-tolyl-5H-thiazol-2-ylidene)-hydrazine]",–,–,–

# — publication PMC9513682 (RSC Advances, 2022)
